From PubChem
LEDGF integ inh: blocks HIV-1 LEDGF/p75-dependent DNA integration. inhibition, % at 3.7 µM. TR-FRET IN-LEDGF/p75 DNA integration, Eu/Cy5. 0.64% of 370,000 active;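 active means inhibition above the screen-wide mean plus 3 SD, cut at about 13% in these data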;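 further: signal is the Cy5 over europium emission ratio at 671 and 618 nm; 0% = plate median of compound wells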
UHRF1 binding: blocks human UHRF1 binding to methylated DNA. Q96T88. UHRF1 binding to methylated oligo, TR-FRET. inhibition, % at 4.4 µM. 0.75% of 370,000 active. AID 687016;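 further: UHRF1 SRA domain binding a hemimethylated CpG hairpin DNA probe; 0% = median of test compound wells and 100% = reference inhibitor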
TDP2 inh: blocks human TDP2 phosphodiesterase activity. O95551. recombinant TDP2, T5PNP hydrolysis, p-nitrophenol absorbance 415 nm. inhibition, % at 12.8 µM. 0.34% of 370,000 active. AID 720702;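 active means inhibition above the mean of all tested compounds plus 3 SD, set per campaign, cut at about 25% in these data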;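 further: 0% = DMSO with enzyme and 100% = buffer with substrate but no TDP2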
Target sequence (O95551 whole entry, looked up): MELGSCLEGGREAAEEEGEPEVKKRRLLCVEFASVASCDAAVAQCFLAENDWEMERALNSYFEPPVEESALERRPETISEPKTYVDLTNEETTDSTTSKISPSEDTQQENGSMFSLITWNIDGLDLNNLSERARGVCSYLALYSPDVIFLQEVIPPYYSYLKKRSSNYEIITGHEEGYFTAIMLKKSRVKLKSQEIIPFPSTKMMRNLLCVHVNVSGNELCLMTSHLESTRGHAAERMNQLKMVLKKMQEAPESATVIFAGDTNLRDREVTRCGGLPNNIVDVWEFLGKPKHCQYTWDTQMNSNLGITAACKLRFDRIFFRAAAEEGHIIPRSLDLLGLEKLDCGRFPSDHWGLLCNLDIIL
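Test system: Human TDP2 enzyme | Reagent: 5 mM T5PNP | Compound dosing: 12.8 µM single point, 1% DMSO | Incubation: Enzyme reaction with compound for 2 h at 37 °C | Technique: p-Nitrophenol epi absorbance | Read-out: % inhibition relative to enzyme-containing and enzyme-free wells | Benchmarks: High control without enzyme, low control DMSO plus TDP2 | Replicates: Singlicate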
MBD2 DNA inh: MBD2-methylated oligo binding inhibition | Q9UBB5 | TR-FRET, MBD2 binding to methylated oligonucleotide | inhibition, % at 4.4 µM | 0.31% of 370,000 active | AID 686964; in the data active means inhibition above about 13%
UHRF1 DNA bind: inhibits human UHRF1 binding to methylated oligonucleotide, MBD2 counter-screen; TR-FRET; shares compounds with MBD2 DNA inh; 25% of 1,000 active; inhibition, % at 4.4 µM;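 further: UHRF1 SRA domain binding a labeled hemimethylated CpG hairpin DNA; 0% = vehicle only and 100% = reference inhibitor with vehicle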
MBD2 DBD conf: MBD2-DBD methyl-DNA binding inhibition, TR-FRET confirmation | TR-FRET MBD2-DBD binding to methylated oligonucleotide | AID 720531 | shares compounds with MBD2 DNA inh | inhibition, % at 4.4 µM | 26% of 1,000 active; in the data active means inhibition above about 14%
* = called active by the depositor; x = no result shown. Only some compounds are listed: those with a hit (about 1.6% of all), similar ones and a draw of the others. Unless noted, no stated cut-off is given here; in the data, active means inhibition above about 21%; inactive means the rest.

SMILES | LEDGF integ inh | UHRF1 binding | TDP2 inh | MBD2 DNA inh | UHRF1 DNA bind | MBD2 DBD conf
C=CCn1c(SCC(N)=O)nnc1-c1ccc(C)cc1 | -2.4 | -0.9 | -8.0 | -1.6 | x | x
Cc1c(Cc2ccccc2)c(=O)oc2cc(OCC(=O)c3ccccc3)ccc12 | 3.2 | 15.5 | -26.5 | 6.0 | x | x
CC(C)CCn1cnc2c1c(=O)[nH]c(=O)n2Cc1ccccc1 | 1.0 | -2.1 | 11.2 | 89.7* | 4.8 | 2.2
CC(Oc1ccc(F)cc1)C(=O)/C=C\N(C)C (configuration not stated) | -3.1 | -0.7 | 7.6 | -0.7 | x | x
CC1CN(Cc2c(O)ccc3c2oc(=O)c2ccccc23)CC(C)O1 (configuration not stated) | 5.3 | 18.6 | 0.2 | 15.8* | 3.2 | 10.9
CC(Sc1nnc(CN2CCCC2)n1Cc1ccccc1)C(=O)Nc1ccccc1 (configuration not stated) | -8.3 | 2.0 | 6.6 | 34.1* | 7.4 | 1.9
CC(C)=CCC/C(C)=C/CN1CC(=O)N2[C@H](C[C@@]3(n4ccc5ccccc54)c4ccccc4N(S(=O)(=O)c4ccccc4)[C@@H]23)C1=O | 6.6 | -0.9 | -5.8 | 0.5 | x | x
CC(C)NC(=O)CCCn1cc([N+](=O)[O-])cn1 | 6.8 | 5.6 | -13.0 | 2.6 | x | x
CN(C)/C=C1\N=C(c2ccc(Cl)cc2Cl)OC1=O | 2.4 | 18.0 | -4.7 | 16.4* | 7.1 | 3.6
N=C1C(c2nc3ccccc3s2)=C(O)CN1NC(=O)c1c[nH]c2ccccc12 | -0.9 | -20.8 | 2.2 | 15.3* | -12.4 | 21.8*
CC(C)CN1C(=O)C[C@@]2(C(=O)N(C)c3ccc(NS(=O)(=O)C4CC4)cc32)C1c1ccccc1 (some centres not stated) | 2.9 | 14.9 | 14.5 | 15.2* | 11.6 | 8.1
O=C(/C=C/c1cccc(Cl)c1)NNC(=O)c1ccncc1 | 0.0 | 1.0 | 12.4 | 14.3* | 3.4 | 1.4
O=C(N=C1SC2CS(=O)(=O)CC2N1CCc1ccccc1)C1CCCCC1 (configuration not stated) | -4.5 | 1.1 | 4.3 | 86.3* | 5.7 | 2.1
CCCCCNC(=O)N[C@H](C(=O)O)C(C)C | 1.6 | 0.6 | 7.2 | 16.1* | 7.8 | 5.3
CC(=O)Nc1c2c(nn1-c1ccc(C)cc1)CS(=O)(=O)C2 | -3.4 | 1.1 | 8.2 | 70.2* | 3.2 | 1.2
COCCCNC(=O)c1cc2c(=O)n3cccc(C)c3nc2n(C(C)C)c1=N | 3.8 | 21.6* | 12.4 | 13.6* | 3.2 | 2.3
O=C(COC(=O)c1ccc(O)cc1O)NC1CCCCCC1 | -2.3 | -0.6 | 3.4 | 19.5* | 5.1 | 3.4
COc1ccc(Br)c(C(=O)Nc2nc3ccccc3[nH]2)c1 | 7.0 | 2.0 | -15.8 | 36.4* | 10.1 | 2.2
COc1ccc2cc([C@H](C)C(=O)OCc3cn(CC(=O)c4ccc(O)cc4)nn3)ccc2c1 | 10.2 | 18.4 | 1.8 | 15.1* | 13.1 | 10.9
C[C@@H]1CCN(C2CC2)S(=O)(=O)c2ccc(N3CC[C@H](O)C3)cc2O1 | 4.0 | -2.5 | -6.8 | 0.6 | x | x
O=C(NCC(=O)N1CCCC1)c1ccc(Br)cc1 | -0.3 | 0.4 | 9.7 | -6.3 | x | x
CCCOc1ccc(N2C(=O)CC(N(Cc3ccco3)C(=O)CCC(=O)O)C2=O)cc1 (configuration not stated) | -2.5 | 1.6 | 3.7 | 16.3* | 4.0 | 1.6
CC(=O)c1ccc(NC(=O)c2noc3c2CCC3)cc1 | 0.1 | 3.2 | -4.1 | 0.1 | x | x
O=C(CCC(=O)c1cccs1)OCC(=O)c1ccccc1 | -4.3 | -0.4 | -4.9 | 48.4* | 4.5 | 1.3
COc1ccc(S(=O)(=O)NCC(=O)N(CC(=O)NCC2CCCO2)Cc2ccc(F)cc2)cc1 (configuration not stated) | 1.8 | -4.9 | -6.6 | 14.1* | 0.6 | 2.6
CC(=O)c1cc(-c2ccc(-c3ccccc3)c(F)c2)c(=O)n2c1CCC2 | 0.3 | 0.6 | -1.2 | -1.0 | x | x
CC(C)C[C@H](NC(=O)c1ccccc1)C(=O)N1CCC[C@H]1C(=O)NCc1ccccc1 | 0.3 | 3.8 | -3.9 | -3.0 | x | x
C=C(C)C(=O)Nc1cccc(C2=NOC3(C2)C[C@@H](C(N)=O)N(C(=O)CC(c2ccccc2)c2ccccc2)C3)c1 (some centres not stated) | 2.9 | 62.5* | 2.2 | 26.4* | 60.0* | 41.7*
Cc1cccc(CN2CCN(C3CN(Cc4cn(Cc5ccc(Cl)cc5)nn4)S(=O)(=O)C3)CC2)c1 (configuration not stated) | -3.5 | 15.1 | -9.7 | 13.2* | 5.7 | 5.1
